Measurements: ChEMBL document CHEMBL3046199, “Synthesis and antiviral activities of pyrazole derivatives containing an oxime moiety” (J Agric Food Chem, 2008)

What was measured:
[1] = tested on: Tobacco mosaic virus; assay: In vivo antiviral activity against Tobacco mosaic virus (TMV) infected left side of tobacco leaves assessed as curative effect at 500 ug/ml treated after viral inoculation measured at 3-4 days after viral challenge; format: functional
[2] = tested on: Tobacco mosaic virus; assay: In vivo antiviral activity against Tobacco mosaic virus (TMV) infected left side of tobacco leaves assessed as inactivation effect at 500 ug/ml co-incubated with virus for 30 min before inoculation onto leaves measured at 3-4 days after viral challenge; format: functional
[3] = tested on: Tobacco mosaic virus; assay: In vivo antiviral activity against Tobacco mosaic virus (TMV) infected left side of tobacco leaves assessed as protective effect at 500 ug/ml treated 12 hr before viral inoculation measured at 3-4 days after viral challenge; format: functional
In short: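 TMV purified from inoculated N. tabacum upper leaves (ground in phosphate buffer, filtered, centrifuged at 10000g, twice PEG-treated, all at 4 °C), concentration from A260. Compound solution smeared on left half of same-age N. tabacum leaves, solvent on right half as control. Leaves inoculated 12 h later by brush with 6 × 10^-3 mg/mL TMV over silicon carbide. Local lesions counted 3-4 days post-inoculation, three repetitions. Inhibition % = (control lesions − treated lesions)/control lesions × 100.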

[4] = tested on: Tobacco mosaic virus; assay: In vivo antiviral activity against Tobacco mosaic virus (TMV) infected left side of tobacco leaves assessed as inactivation effect at 125 ug/ml co-incubated with virus for 30 min before inoculation onto leaves measured at 3-4 days after viral challenge; format: functional
[5] = tested on: Tobacco mosaic virus; assay: In vivo antiviral activity against Tobacco mosaic virus (TMV) infected left side of tobacco leaves assessed as inactivation effect at 62.5 ug/ml co-incubated with virus for 30 min before inoculation onto leaves measured at 3-4 days after viral challenge; format: functional
[6] = tested on: Tobacco mosaic virus; assay: In vivo antiviral activity against Tobacco mosaic virus (TMV) infected left side of tobacco leaves assessed as inactivation effect co-incubated with virus for 30 min before inoculation onto leaves measured at 3-4 days after viral challenge; format: functional, organism-based
[7] = tested on: Tobacco mosaic virus; assay: In vivo antiviral activity against Tobacco mosaic virus (TMV) infected left side of tobacco leaves assessed as inactivation effect at 250 ug/ml co-incubated with virus for 30 min before inoculation onto leaves measured at 3-4 days after viral challenge; format: functional
[8] = tested on: Tobacco mosaic virus; assay: In vivo antiviral activity against Tobacco mosaic virus (TMV) infected left side of tobacco leaves assessed as inactivation effect at […] ug/ml co-incubated with virus for 30 min before inoculation onto leaves measured at 3-4 days after viral challenge; format: functional

Cc1ccc(-n2nc(C)c(/C=N/OCc3ccc(Cl)nc3)c2Sc2ccc(F)cc2)cc1
Activity [1]: 22% | Activity [2]: 56.6% | Activity [3]: 31%

Cc1ccc(Sc2c(/C=N/OCc3ccc(Cl)nc3)c(C)nn2-c2ccc(C)cc2)cc1
Activity [1]: 32.1% | Activity [2]: 61% | Activity [3]: 15.7%

Cc1ccc(-n2nc(C)c(/C=N/OCc3c(C)nn(-c4ccc(Cl)cc4)c3Cl)c2Sc2ccc(F)cc2)cc1
Activity [1]: 31.9% | Activity [2]: 43% | Activity [3]: 19%

Cc1nn(-c2ccccc2)c(Sc2ccc(F)cc2)c1/C=N/OCc1c(C)nn(-c2ccc(Cl)cc2)c1Cl
Activity [1]: 35.6% | Activity [2]: 55.9% | Activity [3]: 32%

Cc1ccc(Sc2c(/C=N/OCc3c(C)nn(-c4ccc(C)cc4)c3Cl)c(C)nn2-c2ccc(C)cc2)cc1
Activity [1]: 38.9% | Activity [2]: 51.2% | Activity [3]: 44.8%

Cc1ccc(-n2nc(C)c(CO/N=C/c3c(C)nn(-c4ccc(C)cc4)c3Sc3ccc(F)cc3)c2Cl)cc1
Activity [1]: 22% | Activity [2]: 50.9% | Activity [3]: 41%

Cc1ccc(Sc2c(/C=N/OCc3c(C)nn(-c4ccc(C)cc4)c3Cl)c(C)nn2-c2ccc(Cl)cc2)cc1
Activity [1]: 18.9% | Activity [2]: 36.7% | Activity [3]: 21%

Cc1ccc(S(=O)(=O)c2c(/C=N/OCc3ccc(Cl)nc3)c(C)nn2-c2ccccc2)cc1
Activity [1]: 9% | Activity [2]: 45% | Activity [3]: 28%

COc1ccc(S(=O)(=O)c2c(/C=N/OCc3ccc(Cl)nc3)c(C)nn2-c2ccccc2)cc1
Activity [1]: 15.6% | Activity [2]: 30.1% | Activity [3]: 29.8%

Cc1nn(-c2ccccc2)c(S(=O)(=O)c2ccc(F)cc2)c1/C=N/OCc1ccc(Cl)nc1
Activity [1]: 21.7% | Activity [2]: 20.6% | Activity [3]: 40.2%

Cc1nn(-c2cccc(Cl)c2)c(S(=O)(=O)c2ccc(F)cc2)c1/C=N/OCc1ccc(Cl)nc1
Activity [1]: 11% | Activity [2]: 30% | Activity [3]: 12.9%

Cc1ccc(S(=O)(=O)c2c(/C=N/OCc3ccc(Cl)nc3)c(C)nn2-c2ccc(Cl)cc2)cc1
Activity [1]: 9.2% | Activity [2]: 33.3% | Activity [3]: 31.3%

COc1ccc(S(=O)(=O)c2c(/C=N/OCc3ccc(Cl)nc3)c(C)nn2-c2ccc(Cl)cc2)cc1
Activity [1]: 3.6% | Activity [2]: 30.9% | Activity [3]: 16.4%

Cc1nn(-c2ccc(Cl)cc2)c(S(=O)(=O)c2ccc(F)cc2)c1/C=N/OCc1ccc(Cl)nc1
Activity [1]: 7.7% | Activity [2]: 44.1% | Activity [3]: 42.2%

Cc1ccc(-n2nc(C)c(/C=N/OCc3ccc(Cl)nc3)c2S(=O)(=O)c2ccc(F)cc2)cc1
Activity [1]: 22% | Activity [2]: 11% | Activity [3]: 28.2%

Cc1ccc(Sc2c(/C=N/OCc3ccc(Cl)nc3)c(C)nn2-c2ccccc2)cc1
Activity [1]: 47% | Activity [4]: 69.2% | Activity [2]: 90.4% | Activity [3]: 31.3% | Activity [5]: 55.1% | EC50 [6]: 58.7 µg/mL | Activity [7]: 76% | Activity [8]: 40.1%

COc1ccc(Sc2c(/C=N/OCc3ccc(Cl)nc3)c(C)nn2-c2ccccc2)cc1
Activity [1]: 26.6% | Activity [4]: 48.9% | Activity [2]: 71.2% | Activity [3]: 16.4% | Activity [5]: 41% | EC50 [6]: 115 µg/mL | Activity [7]: 65% | Activity [8]: 32%

Cc1nn(-c2ccccc2)c(Sc2ccc(F)cc2)c1/C=N/OCc1ccc(Cl)nc1
Activity [1]: 24% | Activity [2]: 65.9% | Activity [3]: 18.9%

Cc1nn(-c2cccc(Cl)c2)c(Sc2ccc(F)cc2)c1/C=N/OCc1ccc(Cl)nc1
Activity [1]: 34.3% | Activity [2]: 61.7% | Activity [3]: 28.6%

Cc1ccc(Sc2c(/C=N/OCc3ccc(Cl)nc3)c(C)nn2-c2ccc(Cl)cc2)cc1
Activity [1]: 26% | Activity [2]: 61.2% | Activity [3]: 37.7%

COc1ccc(Sc2c(/C=N/OCc3ccc(Cl)nc3)c(C)nn2-c2ccc(Cl)cc2)cc1
Activity [1]: 12.9% | Activity [2]: 34.5% | Activity [3]: 22%

Cc1nn(-c2ccc(Cl)cc2)c(Sc2ccc(F)cc2)c1/C=N/OCc1ccc(Cl)nc1
Activity [1]: 37.3% | Activity [4]: 53% | Activity [2]: 80.6% | Activity [3]: 43.5% | Activity [5]: 51.2% | EC50 [6]: 65.3 µg/mL | Activity [7]: 65.7% | Activity [8]: 40.6%

CNCC(=O)N[C@@H](CO)C(=O)N[C@H]1[C@H](O)[C@@H](O)[C@H](n2ccc(N)nc2=O)O[C@@H]1C(N)=O [NINGNANMYCIN]
Activity [1]: 54.8% | Activity [4]: 72% | Activity [2]: 98% | Activity [3]: 57% | Activity [5]: 59.9% | EC50 [6]: 52.7 µg/mL | Activity [7]: 81.1% | Activity [8]: 44%
